According to ChEMBL document CHEMBL1157421, “Tenacigenin B derivatives reverse P-glycoprotein-mediated multidrug resistance inHepG2/Dox cells” (J Nat Prod, 2008):
Activity calls are given as the source filed them. No cut-off for these calls is given here.

Assays:
HepG2/Dox [1] = assay: Reversal of P-glycoprotein-mediated multidrug resistance in human HepG2/Dox cells assessed as increase in sensitivity at 25.2 uM in presence of puromycin; type: cell-based
In short: (§1)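 SRB growth-inhibition assay in HepG2 or doxorubicin-selected Pgp-overexpressing HepG2/Dox cells. Cells grown in RPMI 1640 with 10% FBS at 37 °C, 5% CO2. HepG2/Dox cells kept in 1.2 µM doxorubicin and grown drug-free for at least 7 days before use. IC50 of anticancer drug determined with or without modulator. Sensitivity fold = IC50 ratio. At least three repeats, mean ± SD.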

HepG2/Dox [2] = assay: Reversal of P-glycoprotein-mediated multidrug resistance in human HepG2/Dox cells assessed as increase in sensitivity at 25.2 uM in presence of doxorubicin; type: cell-based; in short: as §1
HepG2/Dox [3] = assay: Reversal of P-glycoprotein-mediated multidrug resistance in human HepG2/Dox cells assessed as increase in sensitivity at 25.2 uM in presence of vinblastine; type: cell-based; in short: as §1
[4] = Effect on doxorubicin-induced cell cycle arrest in multidrug resistance human HepG2/Dox cells assessed as accumulation in subG1 phase at 10 ug/ml; type: functional
In short: (§2)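 Flow-cytometric cell-cycle profiling. About 2 × 10^5 cells were seeded per dish and left overnight, then exposed to medium with or without drug for 48 h. Cells were fixed in 70% EtOH at -20 °C overnight and treated with RNase A (100 µg/mL, 37 °C, 30 min). They were then stained with propidium iodide (40 µg/mL final) at room temperature for 5-10 min and read on a FACSCalibur.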

[5] = Increase in doxorubicin uptake in multidrug resistance human HepG2/Dox cells assessed as cellular fluorescence at 40 ug/ml; type: functional
In short: (§3)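 Doxorubicin accumulation. About 1 × 10^6 HepG2/Dox cells in medium were given 10 µM doxorubicin with or without test agent and held at 37 °C for 40 min. Cells were washed in ice-cold PBS and fluorescence was read by flow cytometry. Increase (%) = 100 × (FT − FC)/FC; verapamil 10 µM served as positive control. Three experiments, mean ± SD.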

HepG2/Dox [6] = assay: Inhibition of Pgp-mediated Rh123 accumulation in multidrug resistance human HepG2/Dox cells at 40 ug/ml; type: cell-based
In short: (§4)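 Rh-123 efflux. About 1 × 10^6 HepG2/Dox cells were loaded with 5 µg/mL Rh-123 at 37 °C for 1 h and washed in ice-cold PBS. They then effluxed for 1 h at 37 °C in dye-free medium with 0-80 µg/mL test agent, and retained fluorescence was read by flow cytometry. Percentage increase over control was calculated; verapamil 15 µM served as positive control. Three experiments, mean ± SD.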

HepG2 [7] = assay: Reversal of P-glycoprotein-mediated drug resistance in human HepG2 cells assessed as increase in sensitivity at 25.2 uM in presence of paclitaxel; type: cell-based; in short: as §1
HepG2/Dox [8] = assay: Reversal of P-glycoprotein-mediated multidrug resistance in human HepG2/Dox cells assessed as increase in sensitivity at 25.2 uM in presence of paclitaxel; type: cell-based; in short: as §1
HepG2/Dox [9] = assay: Effect on P-glycoprotein expression in multidrug resistance human HepG2/Dox cells at 20 ug/ml after 72 hrs; type: functional, cell-based
In short: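 Western blot for Pgp. HepG2/Dox cells were incubated with 0, 5, 10 or 20 µg/mL test agent for 72 h, with untreated HepG2 as comparator. Lysates (50 µg total protein) were resolved on 10% SDS-PAGE and Pgp was detected by antibody labeling.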

HepG2/Dox [10] = assay: Inhibition of Pgp-mediated Rh123 accumulation in multidrug resistance human HepG2/Dox cells at 80 ug/ml; type: cell-based; in short: as §4
HepG2/Dox [11] = assay: Reversal of P-glycoprotein-mediated multidrug resistance in human HepG2/Dox cells assessed as increase in sensitivity at 12.6 uM in presence of vinblastine; type: cell-based; in short: as §1
[12] = Increase in doxorubicin uptake in multidrug resistance human HepG2/Dox cells assessed as cellular fluorescence at 10 ug/ml; type: functional; in short: as §3
HepG2/Dox [13] = assay: Reversal of P-glycoprotein-mediated multidrug resistance in human HepG2/Dox cells assessed as increase in sensitivity at 12.6 uM in presence of puromycin; type: cell-based; in short: as §1
[14] = Effect on doxorubicin-induced cell cycle arrest in multidrug resistance human HepG2/Dox cells assessed as accumulation in S phase at 20 ug/ml; type: functional; in short: as §2
[15] = Increase in doxorubicin uptake in multidrug resistance human HepG2/Dox cells assessed as cellular fluorescence at 20 ug/ml; type: functional; in short: as §3
[16] = Effect on doxorubicin-induced cell cycle arrest in multidrug resistance human HepG2/Dox cells assessed as accumulation in G2/M phase at 5 ug/ml; type: functional; in short: as §2
[17] = Effect on doxorubicin-induced cell cycle arrest in multidrug resistance human HepG2/Dox cells assessed as accumulation in S phase at 10 ug/ml; type: functional; in short: as §2
HepG2 [18] = assay: Reversal of P-glycoprotein-mediated drug resistance in human HepG2 cells assessed as increase in sensitivity at 25.2 uM in presence of vinblastine; type: cell-based; in short: as §1
HepG2/Dox [19] = assay: Reversal of P-glycoprotein-mediated multidrug resistance in human HepG2/Dox cells assessed as increase in sensitivity at 12.6 uM in presence of doxorubicin; type: cell-based; in short: as §1
HepG2 [20] = assay: Reversal of P-glycoprotein-mediated drug resistance in human HepG2 cells assessed as increase in sensitivity at 25.2 uM in presence of doxorubicin; type: cell-based; in short: as §1
HepG2 [21] = assay: Growth inhibition of doxorubicin-sensitive human HepG2 cells at 80 uM; type: functional
In short: (§5)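 SRB growth assay. HepG2 and HepG2/Dox cells were grown in RPMI 1640 with 10% FBS at 37 °C and 5% CO2; resistant cells were kept drug-free for at least 7 days before use. IC50 was taken from the SRB assay, with at least three repeats, reported as mean ± SD.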

[22] = Effect on doxorubicin-induced cell cycle arrest in multidrug resistance human HepG2/Dox cells assessed as accumulation in subG1 phase at 20 ug/ml; type: functional; in short: as §2
[23] = Effect on doxorubicin-induced cell cycle arrest in multidrug resistance human HepG2/Dox cells assessed as accumulation in G0/G1 phase at 5 ug/ml; type: functional; in short: as §2
[24] = Effect on doxorubicin-induced cell cycle arrest in multidrug resistance human HepG2/Dox cells assessed as accumulation in G0/G1 phase at 20 ug/ml; type: functional; in short: as §2
[25] = Effect on doxorubicin-induced cell cycle arrest in multidrug resistance human HepG2/Dox cells assessed as accumulation in S phase at 5 ug/ml; type: functional; in short: as §2
[26] = Effect on doxorubicin-induced cell cycle arrest in multidrug resistance human HepG2/Dox cells assessed as accumulation in G2/M phase at 10 ug/ml; type: functional; in short: as §2
[27] = Cell cycle arrest in multidrug resistant human HepG2/Dox cells assessed as accumulation in subG1 phase at 20 ug/ml; type: functional, cell-based; in short: as §2
[28] = Effect on doxorubicin-induced cell cycle arrest in multidrug resistance human HepG2/Dox cells assessed as accumulation in G2/M phase at 20 ug/ml; type: functional; in short: as §2
[29] = Cell cycle arrest in multidrug resistant human HepG2/Dox cells assessed as accumulation in S phase at 20 ug/ml; type: functional, cell-based; in short: as §2
[30] = Cell cycle arrest in multidrug resistant human HepG2/Dox cells assessed as accumulation in G2/M phase at 20 ug/ml; type: functional, cell-based; in short: as §2
HepG2 [31] = assay: Reversal of P-glycoprotein-mediated drug resistance in human HepG2 cells assessed as increase in sensitivity at 25.2 uM in presence of puromycin; type: cell-based; in short: as §1
[32] = Growth inhibition of multidrug resistant human HepG2/Dox cells at 80 uM; type: functional; in short: as §5
HepG2/Dox [33] = assay: Reversal of P-glycoprotein-mediated multidrug resistance in human HepG2/Dox cells assessed as increase in sensitivity at 12.6 uM in presence of paclitaxel; type: cell-based; in short: as §1
[34] = Cell cycle arrest in multidrug resistant human HepG2/Dox cells assessed as accumulation in G0/G1 phase at 20 ug/ml; type: functional, cell-based; in short: as §2
[35] = Effect on doxorubicin-induced cell cycle arrest in multidrug resistance human HepG2/Dox cells assessed as accumulation in subG1 phase at 5 ug/ml; type: functional; in short: as §2
[36] = Effect on doxorubicin-induced cell cycle arrest in multidrug resistance human HepG2/Dox cells assessed as accumulation in G0/G1 phase at 10 ug/ml; type: functional; in short: as §2

## C/C=C(\C)C(=O)O[C@@H]1[C@@H](OC(C)=O)[C@]2(C)[C@H](C(C)=O)CC[C@@]23O[C@]32CC[C@H]3C[C@@H](O[C@H]4C[C@@H](OC)[C@H](O[C@@H]5O[C@H](C)[C@@H](O)[C@@H](OC)[C@H]5O)[C@@H](C)O4)CC[C@]3(C)[C@@H]12 [TENACISSIMOSIDE A]
HepG2/Dox [1]
  Ratio IC50: 11.2
HepG2/Dox [2]
  Ratio IC50: 17.9
HepG2/Dox [3]
  Ratio IC50: 10
[4]
  Activity: 3.5%
[5]
  Activity: 41%
HepG2/Dox [6]
  inhibition: 50%
HepG2 [7]
  Ratio IC50: 1.1
HepG2/Dox [8]
  Ratio IC50: 5.8
HepG2/Dox [9]
  Activity: inactive
HepG2/Dox [10]
  inhibition: 90%
HepG2/Dox [11]
  Ratio IC50: 2.4
[12]
  Activity: 18%
HepG2/Dox [13]
  Ratio IC50: 7
[14]
  Activity: 5.1%
[15]
  Activity: 28%
[16]
  Activity: 44.2%
[17]
  Activity: 6.3%
HepG2 [18]
  Ratio IC50: 1.1
HepG2/Dox [19]
  Ratio IC50: 7.8
HepG2 [20]
  Ratio IC50: 1.1
HepG2 [21]
  inhibition at 80 µM: 50%
[22]
  Activity: 7.6%
[23]
  Activity: 39.8%
[24]
  Activity: 8.9%
[25]
  Activity: 6.8%
[26]
  Activity: 63.6%
[27]
  Activity: 3%
[28]
  Activity: 73%
[29]
  Activity: 7.2%
[30]
  Activity: 32%
HepG2 [31]
  Ratio IC50: 1.1
[32]
  inhibition at 80 µM: 50%
HepG2/Dox [33]
  Ratio IC50: 4.7
[34]
  Activity: 49.3%
[35]
  Activity: 3.5%
[36]
  Activity: 24.9%
